Measured values from ChEMBL document CHEMBL1122643, “Alpha-adrenoreceptor reagents. 2. Effects of modification of the 1,4-benzodioxan ring system on alpha-adrenoreceptor activity” (J Med Chem, 1984).
Calls of active or inactive are those of the source. The rule behind the calls is not given here.

Legend:
[1] = target: T1, Alpha-2 adrenergic receptor (Mus musculus) (UniProt P30545+Q01338+Q01337); assay: Presynaptic alpha-2 adrenergic receptor agonist activity in isolated mouse vas deferens; assay type: functional, tissue-based
Outline: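 Vasa deferentia from adult male MFI mice (>30 g) were held at 0.5 g initial tension in Mg-free Krebs solution at 30 °C, gassed with 95% O2/5% CO2. Tissues were field-stimulated at 0.1 Hz with 3-ms pulses, with voltage (100-140 V) set for about 100-mg twitches, recorded isometrically. Potency was expressed relative to the standard, run before and after each analogue curve in the same tissue.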

[2] = target: T1, Alpha-2 adrenergic receptor (Mus musculus); assay: Inhibition of alpha-2 adrenergic receptor; assay type: functional
[3] = target: T1, Alpha-2 adrenergic receptor (Mus musculus); assay: Presynaptic alpha-2 adrenergic receptor from mouse vas deferens agonistic activity relative to clonidine = 1.; assay type: functional, tissue-based
Outline: (§1)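 Isolated tissue agonist test, potency compared directly with the standard in the same experiment. Standard dose-response curves were run before and after the test compound's curve. Rat anococcygeus (male Sprague-Dawley, 200-250 g; Krebs, 30 °C, 95% O2/5% CO2) was compared with phenylephrine. Field-stimulated mouse vas deferens (0.1 Hz, Mg-free Krebs, 30 °C) was compared with clonidine.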

[4] = target: T2, Adrenergic receptor alpha-1 (Rattus norvegicus) (UniProt P15823+P23944+P43140); assay: Agonism at Alpha-1 adrenoceptor determined in rat anococcygeus preparation; Inactive.; assay type: functional; outline: as §1
[5] = Selectivity between pre- and post-synaptic sites of action.; assay type: functional
[6] = target: T3, Alpha-2 adrenergic receptor (Mus musculus, UniProt P30545+Q01338+Q01337); assay: Alpha-2 adrenergic receptor […] in mouse vas deferens relative to clonidine; assay type: functional, tissue-based; outline: as §1
T3 sequence (P30545 whole entry): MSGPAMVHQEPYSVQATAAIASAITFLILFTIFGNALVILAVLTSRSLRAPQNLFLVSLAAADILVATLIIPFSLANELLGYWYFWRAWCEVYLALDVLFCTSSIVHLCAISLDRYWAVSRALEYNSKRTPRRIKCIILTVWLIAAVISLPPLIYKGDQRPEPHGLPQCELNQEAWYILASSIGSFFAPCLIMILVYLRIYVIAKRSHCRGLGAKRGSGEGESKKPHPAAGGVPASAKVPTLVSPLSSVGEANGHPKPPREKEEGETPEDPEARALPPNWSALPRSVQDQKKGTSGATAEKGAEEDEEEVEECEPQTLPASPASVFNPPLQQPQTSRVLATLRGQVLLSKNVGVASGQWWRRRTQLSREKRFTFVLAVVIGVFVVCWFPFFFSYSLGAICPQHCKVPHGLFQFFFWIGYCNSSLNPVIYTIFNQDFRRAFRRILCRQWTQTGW
T3 sequence (Q01338 whole entry): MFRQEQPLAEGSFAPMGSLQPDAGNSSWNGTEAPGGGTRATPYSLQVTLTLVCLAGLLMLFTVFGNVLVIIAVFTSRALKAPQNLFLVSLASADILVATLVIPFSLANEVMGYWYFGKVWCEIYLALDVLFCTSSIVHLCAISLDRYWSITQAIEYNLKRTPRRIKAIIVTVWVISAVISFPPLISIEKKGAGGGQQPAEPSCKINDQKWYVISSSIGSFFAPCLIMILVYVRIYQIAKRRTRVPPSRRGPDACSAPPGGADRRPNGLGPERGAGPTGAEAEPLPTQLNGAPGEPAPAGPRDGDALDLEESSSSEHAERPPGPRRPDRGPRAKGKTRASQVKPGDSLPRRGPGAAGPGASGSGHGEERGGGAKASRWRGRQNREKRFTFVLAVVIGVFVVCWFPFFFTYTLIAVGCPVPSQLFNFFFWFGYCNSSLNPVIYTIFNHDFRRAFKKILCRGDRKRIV
T3 sequence (Q01337 whole entry): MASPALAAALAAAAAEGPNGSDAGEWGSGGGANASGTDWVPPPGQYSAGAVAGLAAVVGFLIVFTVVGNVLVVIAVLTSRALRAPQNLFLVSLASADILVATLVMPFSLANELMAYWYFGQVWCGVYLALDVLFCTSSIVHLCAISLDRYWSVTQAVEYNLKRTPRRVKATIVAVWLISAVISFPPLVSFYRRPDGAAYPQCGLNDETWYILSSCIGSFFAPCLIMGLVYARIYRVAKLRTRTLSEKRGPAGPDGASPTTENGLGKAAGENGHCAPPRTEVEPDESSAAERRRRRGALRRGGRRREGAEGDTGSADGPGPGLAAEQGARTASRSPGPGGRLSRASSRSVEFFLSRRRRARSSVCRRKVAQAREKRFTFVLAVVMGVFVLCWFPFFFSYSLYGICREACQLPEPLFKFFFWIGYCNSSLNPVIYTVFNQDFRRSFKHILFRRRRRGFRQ

[7] = target: T4, Adrenergic receptor alpha-1 (Rattus norvegicus, UniProt P15823+P23944+P43140); assay: Alpha-1 adrenergic receptor […] in rat anococcygeus assay; assay type: functional; outline: as §1
T4 sequence (P15823 whole entry): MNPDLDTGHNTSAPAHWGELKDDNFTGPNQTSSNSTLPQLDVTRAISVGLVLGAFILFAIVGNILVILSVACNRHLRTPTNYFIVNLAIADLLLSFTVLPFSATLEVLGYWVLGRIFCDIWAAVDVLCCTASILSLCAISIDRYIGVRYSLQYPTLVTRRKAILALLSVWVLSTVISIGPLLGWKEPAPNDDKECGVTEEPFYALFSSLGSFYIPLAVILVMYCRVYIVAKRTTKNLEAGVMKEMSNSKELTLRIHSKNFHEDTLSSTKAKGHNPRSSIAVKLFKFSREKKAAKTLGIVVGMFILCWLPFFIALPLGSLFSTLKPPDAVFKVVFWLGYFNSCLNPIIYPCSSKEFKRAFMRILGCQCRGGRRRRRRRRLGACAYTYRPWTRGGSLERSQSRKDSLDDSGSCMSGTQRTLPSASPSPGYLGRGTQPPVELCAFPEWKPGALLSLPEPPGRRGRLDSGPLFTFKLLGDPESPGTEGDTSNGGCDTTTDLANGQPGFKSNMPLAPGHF
T4 sequence (P23944 whole entry): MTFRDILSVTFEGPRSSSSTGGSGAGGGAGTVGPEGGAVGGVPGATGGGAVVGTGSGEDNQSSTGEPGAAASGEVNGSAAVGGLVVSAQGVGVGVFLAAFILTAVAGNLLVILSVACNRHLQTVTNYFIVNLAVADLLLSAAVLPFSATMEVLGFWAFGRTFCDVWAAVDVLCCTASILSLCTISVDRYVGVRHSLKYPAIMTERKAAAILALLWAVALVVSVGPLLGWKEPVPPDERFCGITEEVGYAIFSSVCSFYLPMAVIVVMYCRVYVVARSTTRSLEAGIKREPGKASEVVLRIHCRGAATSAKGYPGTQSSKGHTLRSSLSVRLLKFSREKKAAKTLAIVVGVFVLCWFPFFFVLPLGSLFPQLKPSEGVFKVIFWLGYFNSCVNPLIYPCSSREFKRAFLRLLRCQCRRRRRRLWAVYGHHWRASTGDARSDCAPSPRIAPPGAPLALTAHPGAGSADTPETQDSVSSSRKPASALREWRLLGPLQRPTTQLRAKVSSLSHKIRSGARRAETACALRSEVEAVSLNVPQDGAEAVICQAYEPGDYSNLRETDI
T4 sequence (P43140 whole entry): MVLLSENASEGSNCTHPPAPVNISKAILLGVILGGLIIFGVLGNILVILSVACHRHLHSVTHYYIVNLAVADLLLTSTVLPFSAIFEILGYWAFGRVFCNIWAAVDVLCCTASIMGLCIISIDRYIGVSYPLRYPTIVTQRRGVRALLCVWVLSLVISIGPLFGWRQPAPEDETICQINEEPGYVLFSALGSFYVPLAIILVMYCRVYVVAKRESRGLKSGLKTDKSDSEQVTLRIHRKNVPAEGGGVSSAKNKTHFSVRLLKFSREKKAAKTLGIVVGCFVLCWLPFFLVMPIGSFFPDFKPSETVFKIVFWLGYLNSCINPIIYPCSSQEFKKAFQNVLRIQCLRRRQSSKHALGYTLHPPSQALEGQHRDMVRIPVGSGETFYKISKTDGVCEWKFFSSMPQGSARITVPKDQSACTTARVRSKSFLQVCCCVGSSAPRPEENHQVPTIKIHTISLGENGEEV

[8] = target: T1, Alpha-2 adrenergic receptor (Mus musculus); assay: Ability to antagonize the inhibitory effect of clonidine on the mouse vas deferens is the presynaptic alpha-2 adrenergic receptor antagonist potency relative to idazoxan = 1.; assay type: functional, tissue-based
Outline: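 Male adult mouse vasa deferentia (MFI >30 g), 0.5 g initial tension, Mg-free Krebs, 30 °C, 95% O2/5% CO2. Field stimulation at 0.1 Hz, 3-ms pulses, 100-140 V set to give ~100-mg twitch, recorded isometrically.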

[9] = target: T2, Adrenergic receptor alpha-1 (Rattus norvegicus); assay: In vitro inhibition of the contractile effect of phenylephrine on the isolated rat anococcygeus; potency relative to idazoxan.; assay type: functional
[10] = Ratio of agonist potencies against alpha2 and alpha-1 adrenoceptors; assay type: functional
[11] = target: T2, Adrenergic receptor alpha-1 (Rattus norvegicus); assay: Agonism in vitro at Alpha-1 adrenoceptor determined in rat anococcygeus preparation.; assay type: functional; outline: as §1
[12] = target: T2, Adrenergic receptor alpha-1 (Rattus norvegicus); assay: Post-synaptic alpha-1 adrenergic receptor (rat anococcygeus) agonistic activity relative to phenylephrine; Inactive; assay type: functional; outline: as §1
[13] = target: T2, Adrenergic receptor alpha-1 (Rattus norvegicus); assay: In vitro inhibition of the contractile effect of phenylephrine on the isolated rat anococcygeus; potency relative to idazoxan; Inactive.; assay type: functional
[14] = target: T1, Alpha-2 adrenergic receptor (Mus musculus); assay: Presynaptic alpha-2 adrenergic receptor agonistic activity in mouse vas deferens relative to clonidine; assay type: functional, tissue-based; outline: as §1
[15] = target: T3, Alpha-2 adrenergic receptor; assay: Alpha-2 adrenergic receptor […] in mouse vas deferens assay compared to clonidine; assay type: functional, tissue-based; outline: as §1
[16] = target: T2, Adrenergic receptor alpha-1 (Rattus norvegicus); assay: Post-synaptic alpha-1 adrenergic receptor (rat anococcygeus) agonistic activity relative to phenylephrine; assay type: functional; outline: as §1

Compound	Agonist potency [3]	Agonist potency [4]	Ratio [5]	pA2 [6]	Antagonist potency [8]	Antagonist potency [9]	Agonist potency [11]	Antagonist potency [13]	Agonist potency [14]	also measured
Clc1cccc(Cl)c1NC1=NCCN1	–	–	–	–	–	–	–	–	–	pD2 [1]: 8.8; IC40 [2]: 3.68 nM
CCCC1(C2=NCCN2)Cc2ccccc2O1.Cl (configuration not stated)	inactive	inactive	1.9	8.63	1.9	1	–	–	–	pA2 [7]: 6.39; Selectivity ratio [10]: 175
Cl.c1ccc2c(c1)CC(C1=NCCN1)O2 (configuration not stated)	inactive	–	10.6	8.35	1.7	0.16	0.01	–	–	–
Cl.Clc1ccc2c(c1)CC(C1=NCCN1)O2 (configuration not stated)	inactive	inactive	1.5	7.8	0.53	0.35	–	–	–	pA2 [7]: 7.05; Selectivity ratio [10]: 5.6
COc1ccc2c(c1)CC(C1=NCCN1)O2 (configuration not stated)	inactive	–	5.2	–	0.12	0.023	–	–	–	Agonist potency [12]: inactive
Oc1ccc2c(c1)OC(C1=NCCN1)C2 (configuration not stated)	–	–	–	–	0.04	–	1.5	inactive	0.02	–
Cc1cccc2c1CC(C1=NCCN1)O2 (configuration not stated)	–	–	–	–	0.1	–	1.3	inactive	0.2	–
CCCCCC1(C2=NCCN2)Cc2ccccc2O1.Cl (configuration not stated)	inactive	inactive	0.44	7.97	0.44	1	–	–	–	pA2 [7]: 6.47; Selectivity ratio [10]: 32
Clc1cc(Cl)c2c(c1)CC(C1=NCCN1)O2 (configuration not stated)	–	–	–	–	0.06	–	0.14	inactive	< 0.0001	–
Cc1ccc(C)c2c1CC(C1=NCCN1)O2 (configuration not stated)	–	–	–	–	0.03	–	0.5	inactive	0.14	–
Clc1ccc2c(c1Cl)OC(C1=NCCN1)C2 (configuration not stated)	–	–	–	–	0.12	–	0.001	inactive	0.03	–
Cc1cccc2c1OC(C1=NCCN1)C2.Cl (configuration not stated)	inactive	inactive	2.4	8.22	1.6	0.67	–	–	–	–
CC1(C2=NCCN2)Cc2ccccc2O1 (configuration not stated)	–	–	0.71	–	0.25	0.35	–	–	0.002	Agonist potency [12]: inactive
Cl.c1ccc2c(c1)OCC(C1=NCCN1)O2 (configuration not stated) [IDAZOXAN HYDROCHLORIDE]	–	–	–	–	–	–	–	–	–	pA2 [15]: 7.98
Cc1cc(Cl)cc2c1OC(C1=NCCN1)C2 (configuration not stated)	inactive	–	–	–	0.5	–	–	inactive	–	Agonist potency [16]: 1
Cl.Clc1cccc2c1OC(C1=NCCN1)C2 (configuration not stated)	inactive	inactive	0.64	7.64	0.64	1	–	–	–	–
CCC1(C2=NCCN2)Cc2ccccc2O1.Cl (configuration not stated) [EFAROXAN HYDROCHLORIDE]	inactive	inactive	6	8.32	1.8	0.3	–	–	–	pA2 [7]: 5.91; Selectivity ratio [10]: 258
